Measured values reported in ChEMBL document CHEMBL1255195, “Synthesis and biological activity of pyrido[3',2':4,5]thieno[3,2-d]pyrimidines as phosphodiesterase type 4 inhibitors” (J Med Chem, 2010).

Columns and labels:
[1] = target: 3',5'-cyclic-AMP phosphodiesterase 4D (Homo sapiens, UniProt Q08499); assay: Inhibition of PDE4D3 expressed in yeast
[2] = target: 3',5'-cyclic-AMP phosphodiesterase 4A (Homo sapiens, UniProt P27815); assay: Inhibition of PDE4A4 expressed in yeast
Blood = assay: Antiinflammatory activity against LPS-induced TNFalpha production in human whole blood by ELISA; format: functional, tissue-based
Procedure, shortened: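 Human whole blood preincubated at 37 °C for 10 min with LPS at final 1 μg/mL; inhibitors in 100% DMSO added at increasing concentrations, blood (LPS-free for controls) incubated 24 h at 37 °C under agitation. Reaction stopped on ice with PBS and centrifugation; serum TNFα measured by sandwich ELISA, TMB substrate, 450 nm. Experiments run 2-3 times, duplicates averaged, given as pg/mL.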

[3] = target: 3',5'-cyclic-AMP phosphodiesterase 4B (Homo sapiens, UniProt Q07343); assay: Inhibition of PDE4B1 expressed in yeast
Procedure, shortened: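 Human recombinant PDE4A4, PDE4B1 or PDE4D3 made in galactose-induced […]; dialysed extracts (~4 μg protein) used. Hydrolysis of 15 nM [3H]-cAMP in 50 mM Tris pH 7.5, 8.3 mM MgCl2, 1.7 mM EGTA, final DMSO 5%, 60 min at room temperature. Reaction stopped with SPA beads, then scintillation counted. Compounds tested 10 μM to 10 pM in duplicate; IC50 calculated.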

[4] = Apparent permeability from apical to basolateral side of human Caco-2 cells; format: ADME, cell-based
Procedure, shortened: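 Caco-2 cells seeded at 500 000 cells/well on collagen-coated PET membranes (1 μm pores), differentiated and used six days post-seeding. Compound applied in HBSS with 10 mM Hepes and 25 mM glucose, pH 7.4, at most 1% DMSO, on the apical side. Samples taken after 3 h and analysed by HPLC-UV. [3H]mannitol 115 nM served as integrity control.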

Sequence of 3',5'-cyclic-AMP phosphodiesterase 4A (P27815 whole entry): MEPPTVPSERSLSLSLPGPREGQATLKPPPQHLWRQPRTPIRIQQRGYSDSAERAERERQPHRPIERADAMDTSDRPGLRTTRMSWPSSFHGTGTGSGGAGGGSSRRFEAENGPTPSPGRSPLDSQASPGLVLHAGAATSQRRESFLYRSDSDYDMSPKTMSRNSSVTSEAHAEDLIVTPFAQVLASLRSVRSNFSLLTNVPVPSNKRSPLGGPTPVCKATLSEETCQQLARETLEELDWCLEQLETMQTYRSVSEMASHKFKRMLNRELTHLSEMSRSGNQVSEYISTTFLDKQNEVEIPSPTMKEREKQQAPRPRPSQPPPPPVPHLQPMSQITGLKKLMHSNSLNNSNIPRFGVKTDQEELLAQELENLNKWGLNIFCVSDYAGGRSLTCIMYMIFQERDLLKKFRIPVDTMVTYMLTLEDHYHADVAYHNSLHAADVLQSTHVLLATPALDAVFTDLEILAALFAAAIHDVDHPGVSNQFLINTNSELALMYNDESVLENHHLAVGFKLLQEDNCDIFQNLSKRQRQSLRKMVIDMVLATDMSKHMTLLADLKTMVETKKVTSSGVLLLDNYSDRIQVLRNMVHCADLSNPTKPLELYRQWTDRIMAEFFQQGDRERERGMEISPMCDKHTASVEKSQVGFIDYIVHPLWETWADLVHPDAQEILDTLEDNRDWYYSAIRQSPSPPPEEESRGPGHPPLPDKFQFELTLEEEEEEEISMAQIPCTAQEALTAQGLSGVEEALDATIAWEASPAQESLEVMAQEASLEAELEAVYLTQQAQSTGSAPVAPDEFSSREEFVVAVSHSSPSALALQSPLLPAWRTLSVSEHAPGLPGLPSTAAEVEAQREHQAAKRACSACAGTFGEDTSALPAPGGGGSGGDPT
Sequence of 3',5'-cyclic-AMP phosphodiesterase 4D (Q08499 whole entry): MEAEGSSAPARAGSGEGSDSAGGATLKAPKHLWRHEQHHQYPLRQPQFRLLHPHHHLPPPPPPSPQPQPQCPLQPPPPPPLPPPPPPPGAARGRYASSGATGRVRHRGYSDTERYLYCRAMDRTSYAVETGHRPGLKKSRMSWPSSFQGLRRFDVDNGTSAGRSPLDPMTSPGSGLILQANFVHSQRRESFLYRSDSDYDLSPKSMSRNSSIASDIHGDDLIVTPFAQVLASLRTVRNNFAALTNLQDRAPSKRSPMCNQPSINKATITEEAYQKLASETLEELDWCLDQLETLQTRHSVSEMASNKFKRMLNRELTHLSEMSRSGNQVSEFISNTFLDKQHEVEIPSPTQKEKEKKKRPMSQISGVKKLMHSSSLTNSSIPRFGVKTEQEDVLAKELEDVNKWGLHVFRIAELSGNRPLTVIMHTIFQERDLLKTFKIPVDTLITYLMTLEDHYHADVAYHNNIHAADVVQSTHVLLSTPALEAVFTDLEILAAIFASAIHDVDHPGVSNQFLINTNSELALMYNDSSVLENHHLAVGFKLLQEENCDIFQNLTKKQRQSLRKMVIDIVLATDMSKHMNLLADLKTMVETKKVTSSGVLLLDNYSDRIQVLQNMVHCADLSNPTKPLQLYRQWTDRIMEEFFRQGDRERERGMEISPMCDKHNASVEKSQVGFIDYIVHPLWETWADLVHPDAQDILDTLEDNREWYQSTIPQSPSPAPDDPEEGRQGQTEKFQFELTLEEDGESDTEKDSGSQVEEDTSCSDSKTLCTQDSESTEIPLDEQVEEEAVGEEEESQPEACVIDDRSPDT
Sequence of 3',5'-cyclic-AMP phosphodiesterase 4B (Q07343 whole entry): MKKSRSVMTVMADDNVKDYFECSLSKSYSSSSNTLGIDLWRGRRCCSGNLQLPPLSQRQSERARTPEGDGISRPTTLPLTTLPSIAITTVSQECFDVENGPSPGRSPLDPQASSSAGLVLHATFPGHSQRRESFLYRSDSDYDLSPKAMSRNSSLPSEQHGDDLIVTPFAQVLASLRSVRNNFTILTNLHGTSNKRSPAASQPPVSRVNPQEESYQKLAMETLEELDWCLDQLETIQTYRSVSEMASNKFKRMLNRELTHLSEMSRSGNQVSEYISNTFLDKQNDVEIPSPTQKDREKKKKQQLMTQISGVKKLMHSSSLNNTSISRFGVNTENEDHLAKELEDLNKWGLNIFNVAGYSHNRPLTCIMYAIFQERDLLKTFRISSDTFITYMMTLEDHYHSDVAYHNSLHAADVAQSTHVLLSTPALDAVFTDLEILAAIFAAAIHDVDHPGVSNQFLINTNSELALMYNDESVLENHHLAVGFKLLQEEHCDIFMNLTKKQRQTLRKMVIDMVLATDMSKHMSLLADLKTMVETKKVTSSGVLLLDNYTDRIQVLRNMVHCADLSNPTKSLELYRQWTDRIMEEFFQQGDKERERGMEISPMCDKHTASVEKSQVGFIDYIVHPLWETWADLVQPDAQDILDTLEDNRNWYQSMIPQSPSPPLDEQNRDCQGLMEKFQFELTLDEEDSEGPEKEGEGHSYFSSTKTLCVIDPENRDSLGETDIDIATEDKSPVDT

Structure (SMILES)	IC50 [1]	IC50 [2]	IC50 (Blood)	IC50 [3]	Papp A→B [4]
CC1(C)Cc2c(c(N3CCOCC3)nc3sc4c(NCc5cccnc5)ncnc4c23)CO1	52 nM	48 nM	639 nM	5.7 nM	
CN1CCN(c2nc3sc4c(NCCN5CCOCC5)ncnc4c3c3c2CCC(C)(C)C3)CC1				95 nM	
CC1(C)Cc2c(c(N3CCOCC3)nc3sc4c(NCCCN5CCCC5=O)ncnc4c23)CO1				167 nM	
Cc1nc2sc3c(NCCN4CCOCC4)ncnc3c2c2c1CCC(C)(C)C2	34 nM	97 nM	912 nM	37 nM	
CC1(C)CCc2c(-c3ccco3)nc3sc4c(NCCN5CCOCC5)ncnc4c3c2C1	7.9 nM	5.4 nM	1090 nM	3.8 nM	
CC1(C)Cc2c(c(N3CCOCC3)nc3sc4c(NCc5ccncc5)ncnc4c23)CO1	128 nM	97 nM	1020 nM	22 nM	
CN(Cc1ccccc1)c1nc2sc3c(NCCN4CCOCC4)ncnc3c2c2c1CCC(C)(C)C2				865 nM	
CC(C)Cc1nc2sc3c(NCCN4CCOCC4)ncnc3c2c2c1CCC(C)(C)C2	39 nM	6.7 nM	1280 nM	7.2 nM	0.4 ×10⁻⁶ cm/s
CC1(C)CCc2c(N3CCOCC3)nc3sc4c(NCc5cccnc5)ncnc4c3c2C1	32 nM	4.5 nM	381 nM	3.6 nM	
CC1(C)CCc2c(N3CCOCC3)nc3sc4c(NCCCN5CCCC5=O)ncnc4c3c2C1	61 nM	18 nM	2150 nM	21 nM	
CN(C)c1nc2sc3c(NCCN4CCOCC4)ncnc3c2c2c1COC(C)(C)C2	25 nM	20 nM	261 nM	45 nM	21.9 ×10⁻⁶ cm/s
COc1ccccc1CNc1ncnc2c1sc1nc(N3CCOCC3)c3c(c12)CC(C)(C)OC3	119 nM	67 nM	1190 nM	40 nM	
COc1ccccc1CNc1ncnc2c1sc1nc(N3CCOCC3)c3c(c12)CC(C)(C)CC3				213 nM	
CN1Cc2c(N3CCOCC3)nc3sc4c(NCCN5CCOCC5)ncnc4c3c2CC1(C)C			3270 nM	3700 nM	
CC1(C)CCc2c(N3CCOCC3)nc3sc4c(N(CCO)CCN5CCOCC5)ncnc4c3c2C1	1.8 nM	6.4 nM	327 nM	2.8 nM	
COc1ccc(C2CNC(=O)C2)cc1OC1CCCC1 (stereo not given) [ROLIPRAM]			1480 nM		

Structure (SMILES)	IC50 [1]	IC50 [2]	IC50 (Blood)	IC50 [3]	Papp A→B [4]
CC1(C)Cc2c(c(N3CCOCC3)nc3sc4c(NCCN5CCOCC5)ncnc4c23)CO1	604 nM	63 nM	235 nM	26 nM	
c1nc(NCCN2CCOCC2)c2sc3nc(N4CCOCC4)c4c(c3c2n1)CCOC4				1770 nM	
CC1(C)CCc2c(N3CCOCC3)nc3sc4c(NCCN5CCOCC5)ncnc4c3c2C1	4.6 nM	74 nM	1370 nM	2.9 nM	
CNc1nc2sc3c(NCCN4CCOCC4)ncnc3c2c2c1CCC(C)(C)C2	4.2 nM	18 nM	233 nM	9.9 nM	13.7 ×10⁻⁶ cm/s
CC1(C)Cc2c(c(N3CCOCC3)nc3sc4c(N(CCN5CCOCC5)Cc5cccnc5)ncnc4c23)CO1	19 nM	5 nM	401 nM	4.5 nM	
CC1(C)Cc2c(c(N3CCOCC3)nc3sc4c(N(CCO)CCN5CCOCC5)ncnc4c23)CO1	39 nM	23 nM	537 nM	13 nM	
CC1(C)Cc2c(N3CCOCC3)nc3sc4c(NCCN5CCOCC5)ncnc4c3c2C1				333 nM	
CC1(C)CCc2c(-c3ccoc3)nc3sc4c(NCCN5CCOCC5)ncnc4c3c2C1	3.1 nM	9 nM	1240 nM	2.9 nM	
CNc1nc2sc3c(NCCN4CCOCC4)ncnc3c2c2c1COC(C)(C)C2				51 nM	
CC1(C)CCc2c(N3CCOCC3)nc3sc4c(NCc5ccncc5)ncnc4c3c2C1	13 nM	19 nM	2040 nM	11 nM	
CC1(C)CCc2c(N3CCOCC3)nc3sc4c(NCCN5CCOCC5)ncnc4c3c21				274 nM	
CC1(C)CCc2c(N3CCCC3)nc3sc4c(NCCN5CCOCC5)ncnc4c3c2C1	11 nM	43 nM	655 nM	8.05 nM	
CN1CCN(c2nc3sc4c(NCCN5CCOCC5)ncnc4c3c3c2COC(C)(C)C3)CC1				1200 nM	
CCC1(C)Cc2c(c(N3CCOCC3)nc3sc4c(NCCN5CCOCC5)ncnc4c23)CO1 (stereo not given)			2040 nM	90 nM	
CC1(C)Cc2c(c(N3CCOCC3)nc3sc4c(NCCN5CCCCC5)ncnc4c23)CO1				284 nM	
